The source of these data is ChEMBL document CHEMBL5154785, “Hypothesis-Driven, Structure-Based Design in Photopharmacology: The Case of eDHFR Inhibitors” (J Med Chem, 2022).

In general, MIC refers to the least concentration at which growth counts as inhibited. For orientation: IC50 means the concentration that inhibits the measured activity by half. Read a low IC50 as inhibition by little substance. Usually half-life stands for the time in which the quantity being followed falls by half. High values mean slow loss, low ones fast loss.

Converted amounts (≈) assume the structure as drawn. The source made the active and inactive calls. No cut-off for these calls is given here.

Data set [1] deals with Escherichia coli. The data set can be described thus: Antibacterial activity against Escherichia coli CS1562 assessed as reduction in bacterial growth under dark condition measured after 24 hrs by plate reader method. Type of data set: functional. The essentials:
(§1)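 E. coli CS1562 grown overnight at 37 °C in LB with tetracycline (10 μg/mL), then diluted to 0.002 OD600. Compound serial dilutions made in DMSO and diluted 25-fold in LB. Irradiated set exposed to 355 nm for 30 min before adding cells; dark set not irradiated. Triplicates grown overnight at 37 °C with OD600 read every 10 min, background-corrected to t=0.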

Data set [2] relates to Escherichia coli. The data set can be described thus: Antibacterial activity against Escherichia coli CS1562 assessed as reduction in bacterial growth irradiated with 355 nm light measured after 24 hrs by plate reader method. It is filed as functional. The note with it: CS1562, light or radiation study. The essentials: as §1
Data set [3] deals with Escherichia coli. The experiment in a line: Antibacterial activity against Escherichia coli CS1562 assessed as reduction in bacterial growth at 20 uM measured after 24 hrs under dark condition by plate reader method. Type of data set: functional, organism-based. The essentials: as §1
In data set [4] the test system is Escherichia coli. The data set can be described thus: Antibacterial activity against Escherichia coli CS1562 assessed as reduction in bacterial growth at 20 uM irradiated with 355 nm light measured after 24 hrs by plate reader method. It is filed as functional, organism-based. The essentials: as §1
Data set [5] in a line: Inhibition of Escherichia coli DHFR irradiated with 390 nm light preincubated with NADPH for 3 mins followed by compound addition for 7 mins by colorimetric assay. The essentials: (§2)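 In-house E. coli DHFR expressed in BL21(DE3) and Ni-NTA purified. Enzyme (~20 ng) preincubated with 60 μM NADPH, then with inhibitor at 10^-5 to 10^-12 M final, 1% DMSO. Dark samples heat-adapted to the trans isomer; irradiated samples brought to PSS at 100 μM for 15–45 min. Reaction started with 15 μM dihydrofolate, A340 followed every 5 s for 300 s at 25 °C. Triplicates; activity taken relative to a DMSO control; IC50 from nonlinear regression.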

A short description of data set [6]: Inhibition of Escherichia coli DHFR preincubated with NADPH for 3 mins followed by compound addition for 7 mins under dark condition by colorimetric assay. The essentials: as §2
Data set [7] can be described thus: Half life of compound. Type of data set: physicochemical. The essentials: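 Metastable-isomer thermal relaxation tracked as recovery of the π–π* band under stirring, at 25 °C in DMSO or eDHFR assay buffer, or at 37 °C in 10 mM Tris-HCl pH 7.0. Fitted to a first-order exponential.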

Take `COc1cc(Cc2cnc(N)nc2N)cc(OC)c1OCc1cc(F)c(/N=N/c2c(F)cccc2F)c(F)c1`: the MIC worked out at 10 µM (≈ 5.42 µg/mL) with Escherichia coli [1] and 5 µM (≈ 2.71 µg/mL) in the data set with Escherichia coli [2].

As to `COc1cc(Cc2cnc(N)nc2N)cc(OC)c1OCc1cc(Cl)c(/N=N/c2c(Cl)cccc2Cl)c(Cl)c1`, the MIC with Escherichia coli [1] was above 80 µM; in the data set with Escherichia coli [2], 10 µM (≈ 6.08 µg/mL).

Turning to `COC(C)(C#Cc1cnc(N)nc1N)c1ccc(/N=N/c2cccc(C(=O)O)c2)cc1` (stereo not given), the outcome in the data set with Escherichia coli [3] and with Escherichia coli [4] was Active.

Turning to `Nc1ncc(-c2ccc(/N=N/c3ccccc3)cc2)c(N)n1`, the IC50 in data set [5] and in data set [6] was above 10 µM each time.

Take `Nc1ncc(/N=N/c2ccccc2)c(N)n1`: the half-life in data set [7] was 10 s. For the same compound, the IC50 in data set [5] and in data set [6] was above 10 µM each time.

Consider `Nc1ncc(C#Cc2ccc(/N=N/c3ccccc3)cc2)c(N)n1`, for which the IC50 in data set [5] and in data set [6] was above 10 µM each time.

Turning to `COc1ccc(/N=N/c2ccc(COc3c(OC)cc(Cc4cnc(N)nc4N)cc3OC)cc2)cc1`, the MIC with Escherichia coli [1] came to 20 µM (≈ 10 µg/mL); in the data set with Escherichia coli [2], 10 µM (≈ 5.01 µg/mL).
